Laboratory results published in ChEMBL document CHEMBL5131497, “Design, Synthesis, and Characterization of TNP-2198, a Dual-Targeted Rifamycin-Nitroimidazole Conjugate with Potent Activity against Microaerophilic and Anaerobic Bacterial Pathogens” (J Med Chem, 2022).
In brackets after ≈: the same amount, converted by molar mass. Activity calls are given as the source filed them. The rule behind the calls is not given here.

Key:
[1] = tested on: Gardnerella vaginalis; assay: Antibacterial activity against Gardnerella vaginalis clinical isolate China; format: functional
[2] = tested on: Actinomyces naeslundii; assay: Antibacterial activity against Actinomyces naeslundii ATCC 1210; format: functional
[3] = tested on: Clostridioides difficile; assay: Antibacterial activity against fluoroquinolone-resistant Clostridioides difficile CB1941 harboring gyrAD71Y/T82A mutant measured after 3 days; format: functional; details: CB1941, 72 h, time 3 day
[4] = tested on: Helicobacter pylori; assay: Bactericidal activity against Helicobacter pylori ATCC 700824 assessed as reduction in CFU at 4 to 16 times MIC by time kill assay; format: functional, organism-based
[5] = tested on: Phocaeicola vulgatus; assay: Antibacterial activity against metronidazole-resistant Bacteroides vulgatus 3490; format: functional
[6] = tested on: Bifidobacterium breve; assay: Antibacterial activity against Bifidobacterium ATCC 15698; format: functional
[7] = tested on: Clostridioides difficile; assay: Antibacterial activity against rifampicin-resistant Clostridium difficile MMX 3587; format: functional
[8] = tested on: Fusobacterium nucleatum; assay: Antibacterial activity against Fusobacterium nucleatum ATCC 10953; format: functional
[9] = Antibacterial activity against Mobiluncus mulieris ATCC 35243; format: functional
[10] = tested on: Porphyromonas asaccharolytica; assay: Antibacterial activity against metronidazole-resistant Prevotella asaccharolytica MMX 3552; format: functional
[11] = tested on: Prevotella bivia; assay: Antibacterial activity against Prevotella bivia ATCC 29303/MMX 5718; format: functional
[12] = Half life in C57BL/6 mouse at 20 mg/kg, po; format: ADME, organism-based; details: in vivo
Procedure, shortened: (§1)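 Single-dose PK of TNP-2198 was run in C57BL/6 mice (IV 5 mg/kg; PO 20 mg/kg) and beagle dogs (IV 5 mg/kg; PO 25 mg/kg). Terminal half-life (h) was derived from plasma profiles, together with Tmax, Vdss, CL, AUC and oral bioavailability.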

[13] = Volume of distribution at steady state in Sprague-Dawley rat at 10 mg/kg, iv; format: ADME, organism-based; details: in vivo, read-out: Vdss
[14] = AUC in Sprague-Dawley rat at 10 mg/kg, iv; format: ADME, organism-based; parameters: dose 10 mg/kg, route iv; details: in vivo
Procedure, shortened: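 Plasma PK after single intravenous or oral dosing. Mice C57BL/6 at 5 mg/kg IV or 20 mg/kg PO; Sprague–Dawley rats at 10 mg/kg IV or 50 mg/kg PO; beagle dogs at 5 mg/kg IV or 25 mg/kg PO. AUC reported in ng·h/mL. Clearance from the IV arms in mL/min·kg.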

[15] = Half life in Beagle dog at 25 mg/kg, po; format: ADME, organism-based, Canis lupus familiaris; details: in vivo; procedure, shortened: as §1
[16] = Volume of distribution at steady state in Beagle dog at 5 mg/kg, iv; format: ADME, organism-based, Canis lupus familiaris; details: in vivo, read-out: Vdss
[17] = Drug distribution in Sprague-Dawley rat vaginal secretion measured at 0.5 hrs; format: ADME, tissue-based, Vaginal fluid; details: female, read-out: Ct
Procedure, shortened: (§2)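 Sprague–Dawley rats were dosed with TNP-2198. Concentrations were measured in plasma (ng/mL) and in tissues or contents (ng/g) at 0.5, 2, 6, 12 and 24 h after dosing. Values below the limit of quantification are reported as BLOQ.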

[18] = Drug distribution in Sprague-Dawley rat vaginal tissue measured at 2 hrs; format: ADME, tissue-based, Vagina; details: female, read-out: Ct; procedure, shortened: as §2
[19] = Drug distribution in Sprague-Dawley rat brain measured at 2 hrs; format: ADME, tissue-based; details: read-out: Ct; procedure, shortened: as §2
[20] = Drug distribution in Sprague-Dawley rat ascites fluid measured at 0.5 hrs; format: ADME, tissue-based, Ascitic fluid; details: read-out: Ct; procedure, shortened: as §2
[21] = Drug distribution in Sprague-Dawley rat ascites fluid measured at 2 hrs; format: ADME, tissue-based, Ascitic fluid; details: read-out: Ct; procedure, shortened: as §2
[22] = Drug distribution in Sprague-Dawley rat gums measured at 0.5 hrs; format: ADME, tissue-based, Gingiva; details: read-out: Ct; procedure, shortened: as §2
[23] = Drug distribution in Sprague-Dawley rat stomach content measured at 12 hrs; format: ADME, tissue-based; details: read-out: Ct; procedure, shortened: as §2
[24] = Drug distribution in Sprague-Dawley rat stomach tissue measured at 12 hrs; format: ADME, tissue-based; details: read-out: Ct; procedure, shortened: as §2
[25] = Drug distribution in Sprague-Dawley rat large intestine content measured at 24 hrs; format: ADME, tissue-based; details: read-out: Ct; procedure, shortened: as §2
[26] = Drug distribution in Sprague-Dawley rat large intestine tissue measured at 12 hrs; format: ADME, tissue-based; details: read-out: Ct; procedure, shortened: as §2
[27] = tested on: Helicobacter pylori; assay: Resistance development in Helicobacter pylori MMX 3719 assessed as spontaneous resistance frequency using at 1.90 x 10^8 CFU inoculum at 0.5 ug/ml; format: functional; details: dose 0.5 µg/ml
Procedure, shortened: (§3)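 H. pylori MMX 3719 exposed to 0.5, 1, 2 and 4 µg/mL drug with an inoculum of 1.90×10^8 CFU at each level. Two independent tests were run, and resistant colonies were counted and averaged. A spontaneous resistance frequency was reported for each concentration, and the MPC was taken across the concentrations tested.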

[28] = tested on: Helicobacter pylori; assay: Resistance development in Helicobacter pylori MMX 3719 assessed as spontaneous resistance frequency using at 1.90 x 10^8 CFU inoculum at 4 ug/ml; format: functional; details: dose 4 µg/ml; procedure, shortened: as §3
[29] = tested on: Clostridioides difficile; assay: Resistance development in Clostridioides difficile MMX 4381 assessed as spontaneous resistance frequency using at 1.23 x 10^9 CFU inoculum at 0.5 ug/ml; format: functional; details: dose 0.5 µg/ml
[30] = tested on: Gardnerella vaginalis; assay: Resistance development in Gardnerella vaginalis MMX 5973 assessed as spontaneous resistance frequency using at 4.50 x 10^8 CFU inoculum at 0.5 ug/ml; format: functional; details: dose 0.5 µg/ml
Procedure, shortened: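 Resistant colonies were counted at each drug concentration in two separate tests (test 1, test 2) and averaged. The spontaneous resistance frequency was taken from the mean colony count relative to the inoculum plated. Drug levels tested were 0.5, 1, 2 and 4 µg/mL, and a mutation prevention concentration (MPC) was also reported.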

[31] = tested on: Clostridioides difficile; assay: Resistance development in Clostridioides difficile MMX 4381 assessed as mutation prevention concentration using at 1.90 x 10^8 CFU inoculum; format: functional; details: dose 0.5 µg/ml
[32] = tested on: Gardnerella vaginalis; assay: Resistance development in Gardnerella vaginalis MMX 5973 assessed as mutation prevention concentration using at 4.50 x 10^8 CFU inoculum; format: functional; details: dose 0.5 µg/ml
[33] = tested on: Helicobacter pylori; assay: Antibacterial activity against Helicobacter pylori infected in C57/BL6 mouse assessed as bacterial load in stomach at 15 mg/kg administered twice daily via oral gavage starting from 7 days post inoculation and administered for 7 days (reference value: 5.25 log10CFU); format: functional; details: time 7 day
[34] = tested on: Syrian golden hamster; assay: Antibacterial activity against Clostridioides difficile UNT-103-1 infected in Syrian hamster assessed as survival at 15 to 45 mg/kg, po administered once a daily for 5 days after 18 hrs post 10 mg/kg clindamycin treatment and measured upto 21 days; format: functional, Mesocricetus auratus; details: dose 15-45 mg/kg, time <= 21 day
Procedure, shortened: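 Male Golden Syrian hamsters (80-90 g), housed singly, were gavaged with C. difficile UNT103-1 grown in sporulation medium broth and diluted to OD600 1 in prereduced broth. […] From 18 h later, drug or vehicle was given by oral gavage once daily for 5 days. Survival was recorded through day 21.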

In the case of `CO[C@H]1/C=C/O[C@@]2(C)Oc3c(C)c(O)c4c(c3C2=O)C2=NC3(CCN(CCn5c([N+](=O)[O-])cnc5C)CC3)NC2=C(NC(=O)/C(C)=C\C=C\[C@H](C)[C@H](O)[C@@H](C)[C@@H](O)[C@@H](C)[C@H](OC(C)=O)[C@@H]1C)C4=O` [RIFASUTENIZOL], the MIC [1] is reported as ≤ 0.004 µg/mL, the MIC90 [1] is reported as 0.06 µg/mL (≈ 0.0636 µM) and the MIC [2] is reported as 0.001 µg/mL (≈ 0.00106 µM). The MIC [3] was ≤ 0.002 µg/mL, the Activity [4] was “Active” and the MIC [5] was 0.03 µg/mL (≈ 0.0318 µM). It also gave an MIC [6] of 0.015 µg/mL (≈ 0.0159 µM), an MIC [7] of 0.25 µg/mL (≈ 0.265 µM) and an MIC [8] of 0.12 µg/mL (≈ 0.127 µM). For the same compound, the MIC [9] was 0.001 µg/mL (≈ 0.00106 µM), the MIC [10] was 0.008 µg/mL (≈ 0.00847 µM) and the MIC [11] was 0.015 µg/mL (≈ 0.0159 µM). For the same compound, the half-life [12] was 0.51 h, the Vd [13] was 1.6 L/kg and the AUC [14] was 6490 ng·h/mL. The half-life [15] was 3.4 h, the Vd [16] was 2.8 L/kg and the concentration at 0.5 h [17] was 4190 ng/g. It also gave a concentration at 2 h [18] of 5900 ng/g, a concentration at 2 h [19] of 392 ng/g and a concentration at 0.5 h [20] of 2620 ng/g. For the same compound, the concentration at 2 h [21] was 5270 ng/g, the concentration at 0.5 h [22] was 3470 ng/g and the concentration at 12 h [23] was 138 ng/g. It also gave a concentration at 12 h [24] of 114 ng/g, a concentration at 24 h [25] of 53.9 ng/g and a concentration at 12 h [26] of 31.6 ng/g. For the same compound, the Activity [27] was <5 10^-9No_unit, the Activity [28] was <5 10^-9No_unit and the Activity [29] was 8 10^-9No_unit. For the same compound, the Activity [30] was <2 10^-9No_unit, the Activity [31] was 1 µg/mL and the Activity [32] was “<=0.5 ug ml-1”. It also gave an Activity [33] of 1.94 log10CFU and an Activity [34] of 100%.
